Kir21 block – blocks the mouse Kir2.1 inward-rectifier potassium channel. HEK293-Kir2.1, FluxOR thallium flux fluorescence; stronger effect = lower value. B-score at 10 µM. 310,000 compounds, 0.85% hits. AID 1672;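 active = fluorescence ratio B-score at or below minus 3 SD of library scores, with starting-brightness B-score within 2 SD, cut at about -4.2 in these data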;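 note: channel flux triggered by added potassium and thallium sulfate stimulus; B-score of peak minus minimum fluorescence over baseline after thallium stimulus; more negative B-score means stronger Kir2.1 block with less thallium influx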
KCNQ1 act – potentiates or activates the human KCNQ1 potassium channel | P51787 | CHO-K1 KCNQ1, thallium flux FluxOR fluorescence; stronger effect = higher value | B-score at 10 µM | 310,000 compounds, 0.35% hits | AID 2648;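 active = fluorescence ratio B-score, a plate-corrected score, at least three library SD, with initial intensity B-score within 5 SD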
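Material: CHO-K1 cells stably expressing KCNQ1. Medium: assay buffer for compound exposure, DMSO matched across wells. Reagent: K+/Tl+ depolarizing stimulus. Compound dosing: single-concentration screen. Times: 37 °C overnight plating, 90-min dark dye load, 20-min compound pretreatment. Technique: FluxOR Tl+ flux fluorescence.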
KCNQ1 block – inhibitors of human KCNQ1 potassium channel; P51787; CHO-K1 KCNQ1, FluxOR thallium flux fluorescence; stronger effect = higher value; B-score at 10 µM; 310,000 compounds, 1.3% hits;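 active = compounds whose thallium flux B-score, printed positive for inhibition, exceeds three library SD while starting fluorescence stays within three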;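 note: channel opened by potassium depolarization with thallium stimulus after 20 min compound exposure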
KCNK3 block – human KCNK3 channel inhibition, primary screen. CHO-KCNK3 thallium flux, FluxOR fluorescence; stronger effect = lower value. B-score at 10 µM. 340,000 compounds, 0.84% hits. AID 602410;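 active = B-score under library mean minus 4 SD, starting fluorescence ratio at most library mean plus 5 SD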;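 note: more negative B-score means stronger inhibition of thallium flux through KCNK3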
Target sequence (O14649 whole entry, looked up): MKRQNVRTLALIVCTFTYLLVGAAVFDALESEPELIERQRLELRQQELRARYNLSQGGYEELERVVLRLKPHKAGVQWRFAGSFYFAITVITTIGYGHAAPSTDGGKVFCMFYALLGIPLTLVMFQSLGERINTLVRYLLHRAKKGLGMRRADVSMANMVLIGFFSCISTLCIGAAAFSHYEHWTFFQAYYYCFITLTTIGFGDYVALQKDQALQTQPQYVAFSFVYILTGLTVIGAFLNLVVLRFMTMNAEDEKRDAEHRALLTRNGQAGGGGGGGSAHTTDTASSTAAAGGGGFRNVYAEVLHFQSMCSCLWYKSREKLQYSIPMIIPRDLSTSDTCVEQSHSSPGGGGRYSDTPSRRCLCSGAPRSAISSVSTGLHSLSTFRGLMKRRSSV
hERG protect – hERG (human) protection from proarrhythmic block | Q12809 | CHO-hERG, FluxOR thallium flux, dofetilide IC70 present | activation (rescue from dofetilide block), less the hit threshold, % at 10 µM | 310,000 compounds, 0.51% hits;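 active = activation above the mean of controls blocked by dofetilide plus 5 SD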;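 note: thallium influx through hERG after potassium depolarization seen as dye fluorescence rise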
KCNK9 block – human KCNK9 channel inhibition | 310,000 compounds, 1.2% hits | Q9NPC2 | HEK293 KCNK9, FluxOR thallium flux fluorescence; stronger effect = lower value | B-score at 10 µM;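 active = ratio B-score over 3 SD below the library mean, with starting fluorescence within 5 SD of its mean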;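 note: negative B-score means less thallium flux so channel inhibition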
The depositor's hits bear a star; i = inactive; . = no result shown. Compounds with a hit are over-represented: about 3.7% of the library has one in this group of screens.

SMILES | Kir21 block | KCNQ1 act | KCNQ1 block | KCNK3 block | hERG protect | KCNK9 block
C/C(=N/NS(=O)(=O)c1ccc(C)cc1C)c1c[nH]c2ccccc12 | 1.1 | i | i | i | -14.6 | i
CCOC(=O)C1(CC2CC2)CCN(Cc2cn[nH]c2-c2ccccc2)CC1 | -2.32 | i | i | i | 2.1 | i
COc1ccccc1NC(=O)Cc1nnc(SCC(=O)c2ccccc2)n1C | 0.3 | i | i | i | -0.4 | i
O=C(CSCC(=O)N1CCCCC1)Nc1nc(-c2ccccc2)c(-c2ccccc2)s1 | . | . | . | -10.9* | . | .
CCOc1ccc(/C=C2\CCCc3c2nc2ccccc2c3C(=O)O)cc1OC | -17.5 | i | 19* | i | -52.5 | i
CC1Cc2ccccc2N1C(=S)NC(=O)C1(C)CC1(Cl)Cl (configuration not stated) | -1.66 | 37* | i | i | 27.7* | i
COc1ccc(-c2nc(-c3cccs3)c(-c3cccs3)[nH]2)cc1O | -5.58* | i | i | i | -26.1 | i
Nc1ccc(C2(c3ccc(N)cc3)OC(=O)c3ccccc32)cc1 | 0.24 | i | i | i | -4.0 | i
C(=C\c1ccccc1)/CN1CCN(Cc2ccc3c(c2)OCO3)CC1 | -0.62 | i | i | i | -3.5 | i
CS(=O)(=O)N1CCN(c2ccccc2NC(=O)Nc2cccc(Cl)c2)CC1 | -0.32 | i | i | i | 4.4 | i
CCOC(=O)c1ccccc1NC(=O)Cn1c(-c2nonc2N)nc2ccccc21 | -0.46 | i | i | i | -17.3 | -7.57*
Cc1cc(C)c(Nc2ncccc2C(=O)O)c(C)c1 | -0.01 | i | i | i | 5.8* | i
Cc1ccc(S(=O)(=O)/N=C2/NC(=O)/C(=C\c3cc(Br)cc(Br)c3O)S2)cc1 | -11.4 | i | 7* | i | -16.0 | i
O=C(NC(=S)Nc1ccccc1N1CCCC1)c1cccs1 | -1.41 | 17* | i | i | 3.4 | i
S=C(NCCc1ccccc1)N1CCn2cccc2C1c1cccnc1 (configuration not stated) | 0.17 | 15* | i | i | -12.4 | i
CSc1ccc(CN2CCCC(CO)(Cc3ccccc3)C2)cc1 (configuration not stated) | -4.54* | i | i | i | -14.3 | i
Cc1ccc2c(c1)N(S(=O)(=O)c1ccc(F)cc1)C(C(C)(C)C)CO2 (configuration not stated) | -0.53 | i | 7* | i | -10.9 | i
CCCCN=C(NNc1ccc(Br)cc1)C(=O)OCC | -0.93 | i | i | i | -5.8 | -7.57*
O=[N+]([O-])c1ccc(NS(=O)(=O)N2CCOCC2)cc1 | . | . | . | i | . | .
CCOC(=O)C1=C(C)N=C2SCCC(=O)N2[C@@H]1/C=C/c1ccccc1 | -0.06 | i | i | i | -9.8 | i
OCc1ccccc1OCCCN1CCC(Cc2ccccc2)CC1 | 0.79 | i | i | i | -12.2 | i
Oc1ccccc1-c1nc(N2CCCC2)c2ccccc2n1 | 1.82 | i | i | i | -3.8 | i
COC(=O)c1ccc(/C=C/c2ccc3cccc(OC)c3n2)cc1 | 0.37 | i | i | i | 44.4* | i
Cc1cccc(-c2nnc(-c3cccc4ccccc34)o2)c1 | . | . | . | -9.54* | . | .
CCCCCC(=O)Nc1cccc(-c2nc3ncccc3o2)c1 | -2.15 | i | i | i | -18.0 | -7.4*
SMILES | Kir21 block | KCNQ1 act | KCNQ1 block | KCNK3 block | hERG protect | KCNK9 block
CN1CCN(C2=Cc3ccccc3Sc3cc(F)c(F)cc32)CC1 | -4.41* | i | i | i | -22.4 | i
CN(C)Cc1nc2ccccc2c(=O)n1Cc1nc(-c2cccc([N+](=O)[O-])c2)cs1 | 1.86 | i | i | i | -12.8 | -7.62*
O=C(COC(=O)CNC(=O)c1ccc(Cl)cc1Cl)NC1CCCCC1 | 1.44 | i | i | i | -4.3 | i
CCn1c(C(=O)NCCCN2CCc3ccccc3C2)cc2sccc21 | -2.41 | i | i | i | -13.1 | i
COC(=O)c1ccccc1NC(=O)c1ccc(COc2ccccc2)o1 | . | . | . | -10.3* | . | .
O=C(O)c1ccc(-c2nc(-c3ccccc3)c(-c3cccs3)[nH]2)cc1 | 3.75 | i | i | i | -8.8 | i
NCCSc1c(-c2ccccc2)[nH]c2ccccc12 | -1.53 | i | i | i | -13.5 | i
CCCCn1c(=N)n(CCOc2ccc(C)cc2)c2ccccc21 | -4.6* | i | i | i | -11.4 | i
COc1ccc(CCN2CCCC(CN(C)Cc3cc(OC)c(OC)c(OC)c3)C2)cc1 (configuration not stated) | 1.17 | i | i | i | -9.1 | i
CC(C)(C)OC(=O)N1CCC[C@H]1c1nnc(SCc2cccc(Cl)c2)o1 | -8.63* | i | i | i | -5.3 | i
COc1ccc(-n2nc(C(=O)O)cc2-c2ccccc2)cc1 | 1.35 | i | i | i | -8.4 | i
CCOC(=O)N1CCN(CC(=O)Nc2cc3c(cc2C(C)=O)OCO3)CC1 | -0.5 | i | i | i | -4.0 | i
COc1cc(-c2n[nH]c(=S)n2C(C)c2ccccc2)cc(OC)c1OC (configuration not stated) | -4.33* | i | i | i | -6.2 | i
CCOC(=O)N1CCN(C(=O)Cc2ccccc2[N+](=O)[O-])CC1 | 0.78 | i | i | i | -14.7 | i
CN(C)c1ccc(N=Nc2ccccc2C(=O)OCC(=O)Nc2ccccc2C(F)(F)F)cc1 | -0.04 | i | 6* | i | -12.2 | i
CCC(C(=O)OCC(=O)Nc1ccc(F)cc1)c1ccccc1 (configuration not stated) | . | . | . | i | . | .
N#Cc1ccccc1COC(=O)c1cccc(S(=O)(=O)N2CCCC2)c1 | . | . | . | i | . | .
O=C(O)c1nn(-c2ccccc2)c(-c2ccccc2)c1C(=O)c1ccccc1 | -0.16 | i | i | i | -12.1 | i
COc1ccc([N+](=O)[O-])cc1NC(=S)NC(NC(=O)C(c1ccccc1)c1ccccc1)C(Cl)(Cl)Cl (configuration not stated) | -0.18 | i | 14* | i | -10.9 | i
Cc1cccc(Sc2nc(-c3ccccc3)ccc2C#N)c1 | -0.07 | i | i | i | -15.3 | -6.59*
C=CCn1c(C)nc2c(sc3nc4c(cc32)COC(C)(C)C4)c1=O | 0.56 | i | i | i | -7.6 | i
CCC(c1nnnn1C(C)(C)C)N(Cc1ccco1)Cc1cc2cccc(C)c2[nH]c1=O (configuration not stated) | -0.39 | i | i | i | -5.4 | i
O=C1NC(Cc2c[nH]c3ccccc23)C(=O)N1CCOc1ccc(F)cc1 (configuration not stated) | -5.26* | i | i | i | -10.5 | i
